# Only some compounds are listed: those with a hit (about 3% of all), similar ones and a draw of the others.
# M4 ag: human M4 muscarinic receptor agonists, primary screen, CHO-K1 cells, Fluo-8 calcium fluorescence; Muscarinic acetylcholine receptor M4 (Homo sapiens), P08173; CHO-K1 hM4/Gqi5; vehicle 0%, full acetylcholine response 100%; activation, % at 3 µM; 360,000 tested, 0.14% active; AID 624127, 2012;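 active = activation above the run mean over all test wells plus 3 SD, cut at about 32% in these data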;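 note: peak over basal fluorescence ratio per well then scaled between controls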
# Target sequence (P08173 whole entry, looked up): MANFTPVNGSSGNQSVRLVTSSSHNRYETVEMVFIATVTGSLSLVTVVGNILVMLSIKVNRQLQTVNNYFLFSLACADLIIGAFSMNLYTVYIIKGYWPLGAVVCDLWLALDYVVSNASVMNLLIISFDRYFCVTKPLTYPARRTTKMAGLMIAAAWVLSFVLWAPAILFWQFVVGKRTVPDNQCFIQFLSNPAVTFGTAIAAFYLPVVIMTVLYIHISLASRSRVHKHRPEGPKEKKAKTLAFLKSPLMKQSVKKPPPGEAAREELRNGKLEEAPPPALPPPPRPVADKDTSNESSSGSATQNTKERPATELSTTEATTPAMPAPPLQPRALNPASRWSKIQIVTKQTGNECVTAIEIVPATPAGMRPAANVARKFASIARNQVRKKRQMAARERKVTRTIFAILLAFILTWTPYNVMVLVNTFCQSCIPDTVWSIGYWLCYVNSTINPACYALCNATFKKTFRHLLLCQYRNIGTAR
# TAAR1 agonist: human TAAR1 agonists, primary screen, Fluo-8 calcium fluorescence, CHO RD-HGA16 cells; vehicle wells 0%, saturating PEA agonist 100%; activation, % at 3 µM; 360,000 tested, 0.99% active; AID 624467, 2012;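 active = activation above the mean activation of all test compounds in the run plus 3 SD, cut at about 38% in these data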
#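 System: CHO-derived RD-HGA16 cells with stable Gα16 and human TAAR1. Times: 17-24 h plating, Fluo-8 75 min 37 °C, 30 min RT. Measured by: calcium-sensitive Fluo-8 signal, excitation 470-495, emission 515-575 nm. Read-out basis: % activation relative to PEA EC100 response. Control set: DMSO and PEA EC100. Repeats: no replicates (n 1).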
# TAAR1 antag: human TAAR1 antagonists, primary screen, Fluo-8 calcium fluorescence, CHO RD-HGA16 cells; Trace amine-associated receptor 1 (Homo sapiens), Q96RJ0; antagonist; inhibition, % at 3 µM; 360,000 tested, 1.5% active; AID 624466, 2012;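 active = inhibition above a per-plate cutoff, the mean inhibition of test compounds on that plate plus 3 SD, cut at about 49% in these data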
#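 Test system: hTAAR1-expressing CHO RD-HGA16 cells, Gα16-coupled; Probe or stimulus: EC80 β-phenethylamine stimulus; Compound dosing: single nominal final test compound concentration of 3 µM; Timing: 140 s kinetic read after compound, 140 s after agonist; Signal: Fluo-8 calcium-sensitive fluorescence; Measure: % inhibition of agonist calcium response; Controls: DMSO and EC80 PEA controls.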
# M4 PAM: human M4 muscarinic receptor positive allosteric modulators, primary screen, CHO-K1 cells, Fluo-8 calcium fluorescence; Muscarinic acetylcholine receptor M4 (Homo sapiens), P08173; CHO-K1 hM4/Gqi5, ACh EC20; 0% = ACh EC20, 100% = maximal ACh; activation, % at 3 µM; 360,000 tested, 0.4% active; AID 624126, 2012;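 active = activation above its plate's cutoff, the mean activation of sample wells plus 3 SD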
# CHRM4 antagonist: human M4 muscarinic receptor antagonists, primary screen, CHO cells, Fluo-8 calcium fluorescence; 360,000 tested, 0.73% active; Muscarinic acetylcholine receptor M4 (Homo sapiens), P08173; inhibition, % at 3 µM; CHO-hM4 cells, ACh EC80;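 active = inhibition above its plate's cutoff, the mean inhibition of sample wells plus 3 SD, cut at about 27% in these data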
# A number is an active result; n = inactive; x = not tested or not shown.
SMILES,M4 ag,TAAR1 agonist,TAAR1 antag,M4 PAM,CHRM4 antagonist
C=CC[C@@H](CC(=O)N[C@@H](CO)Cc1ccccc1)C(=O)NC[C@@H](OC(=O)[C@@H](CC=C)Cc1ccc(F)cc1)c1ccccc1,n,n,n,n,n
c1ccc(CNc2nc(NCCOc3ccccc3)c3sccc3n2)cc1,58,59,95,n,54
COC(=O)C1=C(C)N(C)C(=NCc2ccccc2C(F)(F)F)NC1c1ccc(Cl)cc1 (configuration not stated),x,n,n,x,x
O=c1[nH][nH]c2c1[C@@H](c1ccc(F)cc1)O[C@H](CCOCc1ccccc1)C2,n,n,n,n,n
CCN1CCN(c2ccc(NC(=O)c3ccc(Cl)c(S(=O)(=O)N4CCCC4)c3)cc2)CC1,n,n,n,n,47.9
COc1ccc2c(c1)Cc1sc(NC(=O)c3ccco3)nc1-2,n,n,n,27.3,n
Cn1c(C(=O)NCC2CCCO2)cc2c(=O)[nH]c3ccccc3c21 (configuration not stated),n,n,n,28,n
CCN(CC)c1ccc2c(Cl)c(Br)c(=O)oc2c1,n,x,x,n,62
COc1cc(/C=C/C(O)=C/C(=O)/C=C/c2ccc(O)cc2)ccc1O,49.8,45.1,81.0,n,27.3
Cc1ccc(C(O)(c2ccccc2)c2ccccc2C(C)N(C)C)c(C)c1 (configuration not stated),n,41.2,n,n,n
Cc1nc2ccccc2c(=O)n1-c1cccc(NC(=O)c2cccs2)c1,n,n,n,n,n
CC(C)NS(=O)(=O)c1cccc2nsnc12,n,n,n,27,n
CNC[C@H]1OCc2cnnn2CCCC(=O)N([C@@H](C)CO)C[C@@H]1C,x,n,n,x,x
CCNc1ccc(S(=O)(=O)N2CCOCC2)cc1NCC(=O)Nc1cccc(Br)c1,n,n,53,n,n
COc1ccc(-c2ccccc2C2=CC(=O)CC(C)(C)C2=O)cc1,n,n,n,n,n
CCc1nc2c(OCc3ccc(Cl)cc3)cccn2c1N(C)C(=O)c1ccncc1,n,n,n,n,n
COC(=O)[C@]12C[C@H](CC(=O)NCCC(C)C)C(=O)N(Cc3ccccc3)C1=C[C@H](C(C)(C)C)O[C@@H]2C,x,n,n,x,x
COc1cc(C(C)=O)ccc1OCC(O)CN1CCN(S(=O)(=O)c2ccccc2)CC1 (configuration not stated),n,n,n,n,n
COc1cc(Cl)ccc1OCc1cc(C(=O)N2C[C@H]3CC[C@H]2C3)no1,n,n,n,n,n
CN1C2CCC1CC(OC(c1ccccc1)c1ccccc1)C2 (configuration not stated),n,n,n,n,99.1
CC(C)C[C@H]1CN([C@@H](CC(C)C)CN2CCCC2CN2C(=S)NC[C@@H]2Cc2ccccc2)C(=S)N1CCc1ccccc1 (some centres not stated),n,n,n,n,n
c1ccc(CNc2nc(NCc3ccccc3)c3sccc3n2)cc1,89,74,104,n,71
Cc1ccccc1OC1C(=O)N(Cc2ccc3c(c2)OCO3)C1c1sccc1C (configuration not stated),n,n,57,n,n
COc1ccc(CCN(C)C(=O)CN2C(=O)NC3(CCCc4ccccc43)C2=O)cc1OC (configuration not stated),n,n,n,27,n
COc1ccc(N2C(=O)CSC23C(=O)Nc2ccccc23)cc1 (configuration not stated),n,n,n,n,n
SMILES,M4 ag,TAAR1 agonist,TAAR1 antag,M4 PAM,CHRM4 antagonist
COCCNC(=O)c1ccc(N2CC3CC(C2)c2cccc(=O)n2C3)c(NC(=O)c2ccccc2Cl)c1 (configuration not stated),n,n,n,n,n
CCCCCCN1CCN(C2CN(Cc3cn(Cc4cccc(C(F)(F)F)c4)nn3)S(=O)(=O)C2)CC1 (configuration not stated),n,n,n,n,n
COCCN(C(=O)CCC(=O)Nc1cc(C)on1)C(C(=O)NC1CCCC1)c1ccccc1F (configuration not stated),n,n,n,n,75
CC(=O)N1CCC(C(=O)N2c3ccccc3N=C(c3ccc(C(F)(F)F)cc3)C2C(=O)NC(C)C)CC1 (configuration not stated),n,n,n,n,n
Cc1cc(NC(=O)COC(=O)c2cccc(S(=O)(=O)N(C)C3CCCCC3)c2)no1,n,n,n,n,30
CCC(=O)OCCn1c(=O)c2cc3c(=O)n(CCOC(=O)CC)c(=O)c3cc2c1=O,n,n,n,n,n
CCOC(=O)c1ccc(N2CCN(c3ccc(F)cc3)CC2)c(NC(=O)Nc2cccc(OC)c2)c1,n,n,57.8,n,n
N#CCCN1CCC(N)=NC1=NC#N,x,n,n,x,x
CC1CCCC(NC(=O)c2cccc(S(=O)(=O)N3CCOCC3)c2)C1C (configuration not stated),n,n,n,16,n
COC(=O)C1=C(C)N(Cc2ccccc2)C(=S)NC1c1ccc(Br)cc1 (configuration not stated),x,n,n,x,x
CC(C)N(C(=O)C(=O)c1cccn1-c1ccccc1C#N)C(C)C,n,n,n,17,n
COc1ccccc1N1CCN(c2ccc3c(c2)S(=O)(=O)c2cccc(C(=O)NCc4ccc(F)cc4)c2C3=O)CC1,n,n,57,n,n
CC1CC(C)CN(S(=O)(=O)c2cccc3nsnc23)C1 (configuration not stated),n,n,n,21,n
CS(=O)(=O)c1ccccc1C(=O)Nc1ccc(-c2nc3ccccc3[nH]2)cc1,n,n,n,n,n
CCOc1ccc(N(C)S(=O)(=O)c2cc(-c3cc(C)no3)ccc2CC)cc1,n,n,58,n,n
Clc1cccc(NCc2ccccc2)n1,n,n,n,22.1,n
COc1ccc(NC(=O)CSc2nnc(-c3cccc(O)c3)o2)cc1,n,40,n,n,n
CCCCc1c(-c2ccccc2OC)ncn1Cc1c(F)cccc1F,x,n,n,x,x
CC(=O)C1=C(C)N(Cc2ccc(Cl)cc2)C(=S)NC1c1ccccc1 (configuration not stated),x,n,n,x,x
COc1cc(NC(=O)C2CC(c3ccccc3O)=NO2)cc(OC)c1OC (configuration not stated),n,n,n,n,n
CC(=O)N(CCc1ccccc1C)Cc1cc2cc3c(cc2[nH]c1=O)OCO3,n,n,n,n,n
